According to ChEMBL document CHEMBL3797143, “Novel S1P1 receptor agonists - Part 5: From amino-to alkoxy-pyridines” (Eur J Med Chem, 2016):
Active and inactive are the calls of the source. The rule behind the calls is not given here.

Key:
[1] = target: Sphingosine 1-phosphate receptor 1 (Homo sapiens, UniProt P21453); assay: Agonist activity at human recombinant S1PR1 expressed in CHO cell membranes incubated for 30 mins by [35S]GTPgammaS binding assay in presence of GDP; type: functional
Procedure, shortened: (§1)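 Membranes from CHO cells expressing recombinant human S1P1 or S1P3. Compounds were preincubated with membranes for 30 min at room temperature. Reaction stopped by filtration, membrane-bound 35S-GTPγS counted. Geometric mean of ≥3 independent runs.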

[2] = target: Sphingosine 1-phosphate receptor 3 (Homo sapiens, UniProt Q99500); assay: Agonist activity at human recombinant S1PR3 expressed in CHO cell membranes incubated for 30 mins by [35S]GTPgammaS binding assay in presence of GDP; type: functional; procedure, shortened: as §1
Sphingosine 1-phosphate receptor 3, sequence (Q99500 whole entry): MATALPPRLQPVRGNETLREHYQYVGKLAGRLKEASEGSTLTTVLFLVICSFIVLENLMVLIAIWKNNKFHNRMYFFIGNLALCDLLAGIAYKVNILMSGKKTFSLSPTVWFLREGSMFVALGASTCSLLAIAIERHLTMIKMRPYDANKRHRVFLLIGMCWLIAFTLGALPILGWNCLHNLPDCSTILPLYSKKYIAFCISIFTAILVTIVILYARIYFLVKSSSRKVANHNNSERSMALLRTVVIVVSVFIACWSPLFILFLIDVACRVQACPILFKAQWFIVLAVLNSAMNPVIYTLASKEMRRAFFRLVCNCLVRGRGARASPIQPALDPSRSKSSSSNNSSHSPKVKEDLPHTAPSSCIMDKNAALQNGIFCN

[3] = Phototoxicity in Balb/c mouse 3T3 clone A31 cells assessed as inhibition of cell viability measured as photo irritancy factor at 0.05 to 100 uM preincubated for 1 hr followed by UVA irradiation measured after 24 hrs by neutral red uptake assay relative to control; type: functional
[4] = test system: Rattus norvegicus; assay: Decrease in peripheral blood lymphocyte count in Wistar rat at 10 mg/kg administered via oral gavage measured after 6 hrs; type: functional; parameters: scale not given: the % may be the effect or the level left
Procedure, shortened: (§2)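 Male Wistar rats (RccHan:WIST) were given 10 mg/kg orally by gavage in vehicle containing 5% DMSO. Blood drawn by sublingual vein puncture under isoflurane before dosing and at the listed times after dosing. Lymphocytes counted on a haematology analyser. Results are % change from baseline, mean of 6-8 animals.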

[5] = test system: Rattus norvegicus; assay: Decrease in peripheral blood lymphocyte count in Wistar rat at 10 mg/kg administered via oral gavage measured after 24 hrs; type: functional; parameters: scale not given: the % may be the effect or the level left; procedure, shortened: as §2
[6] = test system: Rattus norvegicus; assay: Decrease in peripheral blood lymphocyte count in Wistar rat at 10 mg/kg administered via oral gavage measured after 3 hrs; type: functional; parameters: scale not given: the % may be the effect or the level left; procedure, shortened: as §2
[7] = test system: Rattus norvegicus; assay: Time duration of maximum lymphocyte count reduction in Wistar rat at 10 mg/kg administered via oral gavage; type: functional
Procedure, shortened: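 Duration of action is the latest sampling time at which maximal lymphocyte-count reduction was still seen. Male Wistar rats received 10 mg/kg orally, and blood lymphocytes were counted before dosing and at 3, 6 and 24 h (later times in some cases). Mean of 6-8 animals.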

[8] = test system: Rattus norvegicus; assay: Decrease in peripheral blood lymphocyte count in Wistar rat at 10 mg/kg administered via oral gavage measured after 96 hrs; type: functional; parameters: scale not given: the % may be the effect or the level left; procedure, shortened: as §2
[9] = test system: Rattus norvegicus; assay: Decrease in peripheral blood lymphocyte count in Wistar rat at 10 mg/kg administered via oral gavage measured after 72 hrs; type: functional; parameters: scale not given: the % may be the effect or the level left; procedure, shortened: as §2
[10] = Phototoxicity in Balb/c mouse 3T3 clone A31 cells assessed as AUC of UV spectra between 310 and 350 nm normalized to compound concentration at 0.05 to 100 uM preincubated for 1 hr followed by UVA irradiation measured after 24 hrs by neutral red uptake assay relative to control; type: functional
[11] = Half life in Wistar rat at 10 mg/kg administered via oral gavage by LC-MS/MS analysis; type: ADME, organism-based; conditions: in vivo
Procedure, shortened: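 Oral half-life was calculated from plasma concentrations measured in the lymphocyte-count study, in which male Wistar rats received 10 mg/kg orally. Plasma was prepared from EDTA blood by centrifugation at 3000 g for 10 min at 4 °C.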

[12] = Plasma concentration in Wistar rat at 10 mg/kg administered via oral gavage measured after 3 hrs by LC-MS/MS analysis; type: ADME, organism-based
Procedure, shortened: (§3)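 Male Wistar rats received 10 mg/kg orally by gavage. Blood was drawn at the listed times into EDTA tubes, and plasma was prepared by centrifugation at 3000 g for 10 min at 4 °C. Limit of quantification 3 nM.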

[13] = Plasma concentration in Wistar rat at 10 mg/kg administered via oral gavage measured after 24 hrs by LC-MS/MS analysis; type: ADME, organism-based; procedure, shortened: as §3
[14] = Plasma concentration in Wistar rat at 10 mg/kg administered via oral gavage measured after 6 hrs by LC-MS/MS analysis; type: ADME, organism-based; procedure, shortened: as §3

Sphingosine 1-phosphate receptor 1, sequence (P21453 whole entry): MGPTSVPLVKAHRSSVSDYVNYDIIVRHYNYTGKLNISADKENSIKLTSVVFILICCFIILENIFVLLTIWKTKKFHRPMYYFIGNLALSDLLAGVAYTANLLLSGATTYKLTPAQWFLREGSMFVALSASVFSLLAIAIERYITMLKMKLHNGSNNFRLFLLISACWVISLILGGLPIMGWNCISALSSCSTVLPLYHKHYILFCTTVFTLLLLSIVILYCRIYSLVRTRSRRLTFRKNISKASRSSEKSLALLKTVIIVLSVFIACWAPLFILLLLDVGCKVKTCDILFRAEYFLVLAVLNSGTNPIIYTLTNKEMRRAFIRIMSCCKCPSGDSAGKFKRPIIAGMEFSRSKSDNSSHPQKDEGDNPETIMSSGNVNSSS

| SMILES | EC50 [1] [nM] | EC50 [2] [nM] | Ratio [3] | Activity [4] [%] | Activity [5] [%] | Activity [6] [%] | Time [7] [h] | Activity [8] | Activity [9] [%] | Ratio [10] | half-life [11] [h] | concentration at 3 h [12] [nM] | concentration at 24 h [13] [nM] | concentration at 6 h [14] [nM] |
| --- | --- | --- | --- | --- | --- | --- | --- | --- | --- | --- | --- | --- | --- | --- |
| CCc1cc(-c2noc(-c3cnc(OC)c(C4CCCC4)c3)n2)cc(C)c1OC[C@@H](O)CNC(=O)CO | 1.5 | 17 | – | – | – | – | – | – | – | – | – | – | – | – |
| CCc1cc(-c2noc(-c3cc(C)nc(C(CC)CC)c3)n2)cc(C)c1OC[C@@H](O)CNC(=O)CO | – | – | 1.7 | – | – | – | – | – | – | – | – | – | – | – |
| CCc1cc(-c2noc(-c3cc(OC)nc(C4CCCCC4)c3)n2)cc(C)c1OC[C@@H](O)CNC(=O)CO | 7.3 | 690 | – | 58 | 72 | 58 | 24 | 33% | – | – | – | – | – | – |
| CCc1cc(-c2nnc(-c3cc(C)nc(N(CC)CC)c3)o2)cc(C)c1OC[C@@H](O)CNC(=O)CO | – | – | >200 | – | – | – | – | – | – | – | – | – | – | – |
| CCc1cc(-c2noc(-c3cc(C)nc(N(CC)CC)c3)n2)cc(C)c1OC[C@@H](O)CNC(=O)CO | – | – | – | – | 70 | – | 72 | – | 62 | – | – | – | – | – |
| CCc1cc(-c2noc(-c3cnc(OC4CCCC4)c(C)c3)n2)cc(C)c1OC[C@@H](O)CNC(=O)CO | 0.7 | 140 | 1.4 | 85 | 85 | 76 | 24 | – | – | 0.02 | 16 | 1140 | 510 | 960 |
| CCc1cc(-c2nc(-c3cc(C)c(OC[C@@H](O)CNC(=O)CO)c(CC)c3)no2)cc(OC2CCC2)n1 | 1.1 | 55 | – | 75 | 79 | 72 | 168 | – | – | – | – | – | – | – |
| CCc1cc(-c2noc(-c3cc(OC)cc(C4CCCC4)n3)n2)cc(C)c1OC[C@@H](O)CNC(=O)CO | 0.7 | 800 | 2.4 | 61 | 30 | 58 | 6 | – | – | 0 | – | – | – | – |
| CCc1cc(-c2noc(-c3cc(OC4CCCC4)cc(C)n3)n2)cc(C)c1OC[C@@H](O)CNC(=O)CO | 11 | 1400 | 1.3 | 36 | -33 | 50 | <3 | – | – | 0 | < 3 | 1560 | < 9 | 510 |
| CCc1cc(-c2noc(-c3cc(C4CCCC4)cc(OC)n3)n2)cc(C)c1OC[C@@H](O)CNC(=O)CO | 4.5 | 1500 | 2.1 | 75 | -2 | 63 | 6 | – | – | 0.09 | 5 | 1790 | 100 | 1300 |
| CCc1cc(-c2noc(-c3cc(OC)nc(-c4ccccc4)c3)n2)cc(C)c1OC[C@@H](O)CNC(=O)CO | 28 | 1600 | – | – | – | – | – | – | – | – | – | – | – | – |
| CCc1cc(-c2nc(-c3cc(C)c(CCC(=O)NCCO)c(CC)c3)no2)cnc1N(C)C(C)C | – | – | >200 | – | – | – | – | – | – | – | – | – | – | – |
| CCc1cc(-c2nc(-c3cc(C)c(OC[C@@H](O)CNC(=O)CO)c(CC)c3)no2)cc(OC2CCCC2)n1 | 1.1 | 50 | – | 71 | 76 | 64 | 24 | Active | – | – | – | – | – | – |
| CCc1cc(-c2noc(-c3cc(OC)cc(CC(C)C)n3)n2)cc(C)c1OC[C@@H](O)CNC(=O)CO | 1.5 | 1400 | – | 66 | 23 | 58 | 6 | – | – | – | – | – | – | – |
| CCc1cc(-c2nnc(-c3cc(C)nc(CC(C)C)c3)o2)cc(C)c1OC[C@@H](O)CNC(=O)CO | – | – | 1.1 | – | – | – | – | – | – | – | – | – | – | – |
| CCc1cc(-c2noc(-c3cc(C)cc(OC4CCCC4)n3)n2)cc(C)c1OC[C@@H](O)CNC(=O)CO | 1 | 930 | 2 | 58 | -18 | 51 | 6 | – | – | 0.1 | 4 | 1610 | 39 | 890 |
| CCc1cc(-c2nc(-c3cc(C)c(OC[C@@H](O)CO)c(CC)c3)no2)cnc1CC(C)C | – | – | 1.6 | – | – | – | – | – | – | – | – | – | – | – |
| CCc1cc(-c2noc(-c3cc(OC)cc(C(CC)CC)n3)n2)cc(C)c1OC[C@@H](O)CNC(=O)CO | 1.2 | 520 | – | – | – | – | – | – | – | – | – | – | – | – |
| CCc1cc(-c2noc(-c3ccc(C4CCCC4)c(OC)n3)n2)cc(C)c1OC[C@@H](O)CNC(=O)CO | 1.4 | 920 | 6.5 | 78 | 23 | 70 | 6 | – | – | 0.17 | 6 | 690 | 61 | 500 |
| CCc1cc(-c2noc(-c3cc(OC)c(C4CCCC4)cn3)n2)cc(C)c1OC[C@@H](O)CNC(=O)CO | 0.6 | 210 | 2.1 | 86 | 60 | 79 | 6 | – | – | 0.02 | 4 | 2520 | 71 | 2020 |
| CCc1cc(-c2noc(-c3cnc(C4CCCC4)c(OC)c3)n2)cc(C)c1OC[C@@H](O)CNC(=O)CO | 0.3 | 71 | 7.6 | 82 | 84 | 73 | 24 | – | – | 0.15 | 11 | 2390 | 970 | 2950 |
| CCc1cc(-c2noc(-c3cnc(C)c(OC4CCCC4)c3)n2)cc(C)c1OC[C@@H](O)CNC(=O)CO | 21 | 38 | – | – | – | – | – | – | – | – | – | – | – | – |
| CCc1cc(-c2noc(-c3cc(C(CC)CC)cc(OC)n3)n2)cc(C)c1OC[C@@H](O)CNC(=O)CO | 1.1 | 180 | – | 50 | -10 | 57 | <3 | – | – | – | 4 | 410 | 12 | 240 |
